Assay results reported in ChEMBL document CHEMBL3853270, “Influence of Birch Bark Triterpenes on Keratinocytes and Fibroblasts from Diabetic and Nondiabetic Donors” (2016).
Active and inactive are the calls of the source. The calls are words filed in the database; no cut-off is given here.

How the values were obtained:
[1] = Effect on wound healing activity in diabetic adult human primary keratinocytes assessed as upregulation of soluble E-selectin protein levels at 1.96 uM after 24 hrs by bead-based suspension array analysis; type: functional; settings: Keratinocyte
Fibroblast [2] = assay: Effect on pro-inflammatory related gene expression in non-diabetic adult human primary fibroblasts assessed as PTGS2 mRNA levels at 1.96 uM after 6 hrs by qPCR analysis; type: functional
Fibroblast [3] = assay: Effect on chemokines related gene expression in diabetic adult human primary fibroblasts assessed as CCL2 mRNA levels at 1.96 uM after 6 hrs by qPCR analysis; type: functional
Keratinocyte [4] = assay: Effect on pro-inflammatory related gene expression in non-diabetic adult human primary keratinocytes assessed as IL6 mRNA levels at 1.96 uM after 6 hrs by qPCR analysis; type: functional
Keratinocyte [5] = assay: Effect on growth factor related gene expression in non-diabetic young human primary keratinocytes assessed as GDF15 mRNA levels at 1.96 uM after 6 hrs by qPCR analysis; type: functional
Procedure, shortened: (§1)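 Primary human keratinocytes (nondiabetic young or adult, diabetic adult donors) were exposed to compound for 6 h, with 0.1% DMSO as solvent control. Total RNA came from 400 000 cells per sample and was assayed on a Fluidigm Biomark high-throughput qPCR chip. Results are fold change vs solvent control, from 2−4 independent experiments on two donors per group, with SD. Groups were compared by one-way ANOVA with Bonferroni post-test.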

Fibroblast [6] = assay: Effect on antioxidant related gene expression in non-diabetic adult human primary fibroblasts assessed as SOD2 mRNA levels at 1.96 uM after 6 hrs by qPCR analysis; type: functional
Fibroblast [7] = assay: Effect on chemokines related gene expression in non-diabetic young human primary fibroblasts assessed as CCL2 mRNA levels at 1.96 uM after 6 hrs by qPCR analysis; type: functional
Keratinocyte [8] = assay: Effect on pro-inflammatory related gene expression in non-diabetic young human primary keratinocytes assessed as IL1R1 mRNA levels at 1.96 uM after 6 hrs by qPCR analysis; type: functional
Fibroblast [9] = assay: Effect on adhesion molecules related gene expression in non-diabetic adult human primary fibroblasts assessed as ICAM1 mRNA levels at 9.81 uM after 6 hrs by qPCR analysis; type: functional
Procedure, shortened: (§2)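 Dermal fibroblasts from nondiabetic adult and diabetic adult donors, exposed for 6 h at 1.96 or 9.81 μM. ICAM-1 and VCAM-1 mRNA measured by standard qRT-PCR, n = 3. Fold change versus 0.1% DMSO control, SD, one-way ANOVA with Bonferroni post-test.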

[10] = Effect on wound healing activity in non-diabetic adult human primary fibroblasts assessed as upregulation of RANTES protein levels at 1.96 uM after 24 hrs by bead-based suspension array analysis; type: functional; settings: Fibroblast
Fibroblast [11] = assay: Effect on pro-inflammatory related gene expression in non-diabetic adult human primary fibroblasts assessed as IL1B mRNA levels at 9.81 uM after 6 hrs by qPCR analysis; type: functional
Fibroblast [12] = assay: Effect on adhesion molecules related gene expression in diabetic adult human primary fibroblasts assessed as VCAM1 mRNA levels at 1.96 uM after 6 hrs by qPCR analysis; type: functional; procedure, shortened: as §2
[13] = molecular target: Ras-related C3 botulinum toxin substrate 1 (Homo sapiens) (UniProt P63000); assay: Activation of Rac1 in human diabetic primary keratinocytes at 10 nM after 20 mins by immunoblot method
Procedure, shortened: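 Primary keratinocytes from a diabetic adult donor (NHK-d), exposed 20 min. Lysed in glycerol/Tris pH 7.4/NaCl/NP-40/MgCl2/PMSF buffer and cleared at 4 °C. Supernatant incubated 1 h at 4 °C with glutathione-sepharose beads carrying GST-PAK to pull down active GTP-bound Rac1. Blotted on a 13% gel, probed with anti-Rac1 (1:2.000) and detected by ECL; total Rac1 also measured. CNF1 (2 nM) positive control, n = 3.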

Fibroblast [14] = assay: Effect on growth factor related gene expression in non-diabetic young human primary fibroblasts assessed as GDF15 mRNA levels at 1.96 uM after 6 hrs by qPCR analysis; type: functional
Procedure, shortened: (§3)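 Primary human dermal fibroblasts (young or adult nondiabetic, adult diabetic donor) were treated for 6 h against a 0.1% DMSO solvent control. RNA from 320 000 cells per sample was measured by Fluidigm Biomark high-throughput qPCR. Values are fold change relative to solvent control, from four independent experiments, with SD. One-way ANOVA with Bonferroni post-test was applied.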

Keratinocyte [15] = assay: Effect on transcription factor related gene expression in non-diabetic young human primary keratinocytes assessed as JUN mRNA levels at 9.81 uM after 6 hrs by qPCR analysis; type: functional
Fibroblast [16] = assay: Effect on chemokines related gene expression in non-diabetic young human primary fibroblasts assessed as IL8 mRNA levels at 1.96 uM after 6 hrs by qPCR analysis; type: functional; procedure, shortened: as §3
Fibroblast [17] = assay: Effect on pro-inflammatory related gene expression in diabetic adult human primary fibroblasts assessed as IL6 mRNA levels at 1.96 uM after 6 hrs by qPCR analysis; type: functional; procedure, shortened: as §3
Keratinocyte [18] = assay: Effect on AQP3 mRNA expression levels in non-diabetic young human primary keratinocytes at 1.96 uM after 6 hrs by qPCR analysis; type: functional
Procedure, shortened: (§4)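 Primary keratinocytes from nondiabetic young and adult and diabetic adult donors; 400 000 cells per sample, 6 h exposure at 1.96 or 9.81 μM. RNA extracted and read on a high-throughput qPCR chip. Results are fold change versus 0.1% DMSO solvent control from 5−7 independent experiments over two donors per group, SD, one-way ANOVA with Bonferroni post-test.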

[19] = Effect on wound healing activity in non-diabetic adult human primary keratinocytes assessed as upregulation of IL1RA protein levels at 1.96 uM after 24 hrs by bead-based suspension array analysis; type: functional; settings: Keratinocyte
Fibroblast [20] = assay: Effect on pro-inflammatory related gene expression in diabetic adult human primary fibroblasts assessed as PTGS2 mRNA levels at 1.96 uM after 6 hrs by qPCR analysis; type: functional
Keratinocyte [21] = assay: Effect on antioxidant related gene expression in diabetic adult human primary keratinocytes assessed as SOD2 mRNA levels at 9.81 uM after 6 hrs by qPCR analysis; type: functional
Keratinocyte [22] = assay: Effect on chemokines related gene expression in non-diabetic young human primary keratinocytes assessed as CXCL10 mRNA levels at 9.81 uM after 6 hrs by qPCR analysis; type: functional; procedure, shortened: as §1
Keratinocyte [23] = assay: Effect on ECM related gene expression in diabetic adult human primary keratinocytes assessed as FBN1 mRNA levels at 9.81 uM after 6 hrs by qPCR analysis; type: functional; procedure, shortened: as §4
Fibroblast [24] = assay: Effect on adhesion molecules related gene expression in diabetic adult human primary fibroblasts assessed as ICAM1 mRNA levels at 1.96 uM after 6 hrs by qPCR analysis; type: functional; procedure, shortened: as §2
Keratinocyte [25] = assay: Effect on chemokines related gene expression in non-diabetic young human primary keratinocytes assessed as CXCL10 mRNA levels at 1.96 uM after 6 hrs by qPCR analysis; type: functional; procedure, shortened: as §1
[26] = Effect on wound healing activity in non-diabetic adult human primary keratinocytes assessed as upregulation of MIP1alpha protein levels at 1.96 uM after 24 hrs by bead-based suspension array analysis; type: functional; settings: Keratinocyte
Fibroblast [27] = assay: Effect on pro-inflammatory related gene expression in non-diabetic young human primary fibroblasts assessed as PTGS2 mRNA levels at 1.96 uM after 6 hrs by qPCR analysis; type: functional
Keratinocyte [28] = assay: Effect on antiinflammatory related gene expression in non-diabetic young human primary keratinocytes assessed as NFKBIA mRNA levels at 9.81 uM after 6 hrs by qPCR analysis; type: functional

C=C(C)[C@@H]1CC[C@]2(CO)CC[C@]3(C)[C@H](CC[C@@H]4[C@@]5(C)CC[C@H](O)C(C)(C)[C@@H]5CC[C@]43C)[C@@H]12 [BETULIN]
Activity [1]: Active
fold change (FC) (Fibroblast [2]): 146
fold change (FC) (Fibroblast [3]): 3.7
fold change (FC) (Keratinocyte [4]): 16.2
fold change (FC) (Keratinocyte [5]): 1
fold change (FC) (Fibroblast [6]): 18
fold change (FC) (Fibroblast [7]): 4.3
fold change (FC) (Keratinocyte [8]): 0.9
fold change (FC) (Fibroblast [9]): 152
Activity [10]: Active
fold change (FC) (Fibroblast [11]): 214
fold change (FC) (Fibroblast [12]): 3.3
Activity [13]: Active
fold change (FC) (Fibroblast [14]): 3.7
fold change (FC) (Keratinocyte [15]): 1.8
fold change (FC) (Fibroblast [16]): 23.5
fold change (FC) (Fibroblast [17]): 14.9
fold change (FC) (Keratinocyte [18]): 0.9
Activity [19]: Active
fold change (FC) (Fibroblast [20]): 4.1
fold change (FC) (Keratinocyte [21]): 1.6
fold change (FC) (Keratinocyte [22]): 1.7
fold change (FC) (Keratinocyte [23]): 2.5
fold change (FC) (Fibroblast [24]): 6.3
fold change (FC) (Keratinocyte [25]): 1.9
Activity [26]: Active
fold change (FC) (Fibroblast [27]): 10.9
fold change (FC) (Keratinocyte [28]): 1.6
